Assay results reported in ChEMBL document CHEMBL1147105, “In vitro and in vivo activities of PD 0305970 and PD 0326448, new bacterial gyrase/topoisomerase inhibitors with potent antibacterial activities versus multidrug-resistant gram-positive and fastidious organism groups” (2007).
Values after ≈ are worked out from the molar mass of the structure shown.

Key:
Format in all cases: functional
[1] = system: Staphylococcus saprophyticus; assay: Antibacterial activity against Staphylococcus saprophyticus
Outline: (§1)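 Broth microdilution MIC following CLSI guidelines, in cation-adjusted Mueller-Hinton broth, incubated at 35°C. Recent clinical isolates and reference strains, with identity confirmed by automated and standard microbiological methods. Results reported as MIC range, MIC50 and MIC90.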

Staphylococcus warneri = assay: Antibacterial activity against Staphylococcus warneri; outline: as §1
[2] = system: Stenotrophomonas maltophilia; assay: Antibacterial activity against Stenotrophomonas maltophilia; outline: as §1
Escherichia coli = assay: Antibacterial activity against Escherichia coli; outline: as §1
Streptococcus equinus = assay: Antibacterial activity against Streptococcus bovis
Outline: (§2)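 Broth microdilution MIC following CLSI guidelines, in cation-adjusted Mueller-Hinton broth with 3% lysed horse blood. Plates incubated at 35°C. Clinical isolates and reference strains, with identity confirmed by standard microbiological methods.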

Prevotella sp. = assay: Antibacterial activity against Prevotella sp.
Outline: (§3)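 Anaerobic broth microdilution MIC following CLSI guidelines, in supplemented Brucella broth. Run in an anaerobe chamber under 5% CO2, 5% H2 and 90% N2 at 35°C, and read after 48 h. Reported as MIC range, MIC50 and MIC90.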

Neisseria gonorrhoeae = assay: Antibacterial activity against Neisseria gonorrhoeae
Outline: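 MIC by broth microdilution in gonococcal broth, incubated at 35°C in 5% CO2. Reported as MIC range, MIC50 and MIC90.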

Moraxella catarrhalis = assay: Antibacterial activity against beta-lactamase positive Moraxella catarrhalis
Enterococcus faecalis [3] = assay: Antibacterial activity against VanA-resistant Enterococcus faecalis
Outline: (§4)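 Broth microdilution MIC per CLSI guidelines, incubated at 35°C. Cation-adjusted Mueller-Hinton broth for nonfastidious organisms and staphylococci. Streptococci tested in the same broth with 3% lysed horse blood. Anaerobes tested in supplemented Brucella broth inside an anaerobe chamber (5% CO2, 5% H2, 90% N2), read after 48 h. Strains were mainly recent clinical isolates with confirmed identity.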

[4] = system: Peptoniphilus asaccharolyticus; assay: Antibacterial activity against Peptostreptococcus asaccharolyticus; outline: as §3
Klebsiella aerogenes = assay: Antibacterial activity against Enterobacter aerogenes; outline: as §1
Streptococcus sanguinis = assay: Antibacterial activity against Streptococcus sanguis; outline: as §2
Enterococcus faecalis [5] = assay: Antibacterial activity against Enterococcus faecalis; outline: as §4
Haemophilus influenzae = assay: Antibacterial activity against beta-lactamase negative Haemophilus influenzae
Outline: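 Broth microdilution MIC following CLSI guidelines, in Haemophilus test medium at 35°C.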

Enterococcus faecalis [6] = assay: Antibacterial activity against VanB-resistant Enterococcus faecalis; outline: as §4
Anaerococcus prevotii = assay: Antibacterial activity against Peptostreptococcus prevotii; outline: as §3
Burkholderia cepacia = assay: Antibacterial activity against Burkholderia cepacia; outline: as §1
Cutibacterium acnes = assay: Antibacterial activity against Propionibacterium acnes
Enterobacter cloacae = assay: Antibacterial activity against Enterobacter cloacae; outline: as §1
Enterococcus faecium [7] = assay: Antibacterial activity against VanB-resistant Enterococcus faecium; outline: as §4
Shigella flexneri = assay: Antibacterial activity against Shigella flexneri; outline: as §1
Streptococcus pneumoniae = assay: Antibacterial activity against penicillin-resistant Streptococcus pneumoniae; outline: as §4
Citrobacter freundii = assay: Antibacterial activity against Citrobacter freundii; outline: as §1
Clostridium perfringens = assay: Antibacterial activity against Clostridium perfringens; outline: as §4
[8] = system: Parabacteroides distasonis; assay: Antimicrobial activity against Bacteroides distasonis
Outline: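 Anaerobic broth microdilution MIC following CLSI guidelines, in supplemented Brucella broth. Incubated at 35°C in a chamber under 5% CO2, 5% H2 and 90% N2. Read after 48 h.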

Finegoldia magna = assay: Antibacterial activity against Peptostreptococcus magnus; outline: as §3
Shigella sonnei = assay: Antibacterial activity against Shigella sonnei; outline: as §1
Streptococcus viridans = assay: Antibacterial activity against Streptococcus viridans; outline: as §2
Corynebacterium jeikeium = assay: Antibacterial activity against Corynebacterium jeikeium
Outline: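 Broth microdilution MIC following CLSI guidelines, in cation-adjusted Mueller-Hinton broth containing 3% lysed horse blood, incubated at 35°C. Clinical isolates with identity confirmed. Reported as MIC range, MIC50 and MIC90.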

Staphylococcus aureus = assay: Antibacterial activity against oxacillin and levofloxacin-resistant Staphylococcus aureus; outline: as §4
Enterococcus faecalis [9] = assay: Antibacterial activity against beta-lactamase positive Enterococcus faecalis
Outline: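 MIC by CLSI broth microdilution for nonfastidious organisms, in cation-adjusted Mueller-Hinton broth incubated at 35°C.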

Fusobacterium nucleatum = assay: Antibacterial activity against Fusobacterium nucleatum; outline: as §3
Enterococcus faecium [10] = assay: Antibacterial activity against Enterococcus faecium; outline: as §4
Prevotella bivia = assay: Antibacterial activity against Prevotella bivia; outline: as §3
Enterococcus gallinarum = assay: Antibacterial activity against Enterococcus gallinarum
Proteus vulgaris = assay: Antibacterial activity against Proteus vulgaris; outline: as §1

## COc1c(N2CCNC(C)C2)c(F)cc2c(=O)c(C(=O)O)cn(C3CC3)c12 (stereo not drawn) [GATIFLOXACIN]
[1]
  MIC50: 0.25 µg/mL (≈ 0.666 µM)
  MIC90: 0.25 µg/mL (≈ 0.666 µM)
Staphylococcus warneri
  MIC: 0.125 µg/mL (≈ 0.333 µM)
[2]
  MIC50: 1 µg/mL (≈ 2.66 µM)
  MIC90: 8 µg/mL (≈ 21.3 µM)
Escherichia coli
  MIC50: 0.03 µg/mL (≈ 0.0799 µM)
  MIC90: 1 µg/mL (≈ 2.66 µM)
Streptococcus equinus
  MIC50: 1 µg/mL (≈ 2.66 µM)
  MIC90: 1 µg/mL (≈ 2.66 µM)
Prevotella sp.
  MIC50: 0.25 µg/mL (≈ 0.666 µM)
  MIC90: 0.5 µg/mL (≈ 1.33 µM)
Neisseria gonorrhoeae
  MIC50: 0.004 µg/mL (≈ 0.0107 µM)
  MIC90: 0.008 µg/mL (≈ 0.0213 µM)
Moraxella catarrhalis
  MIC50: 0.03 µg/mL (≈ 0.0799 µM)
  MIC90: 0.06 µg/mL (≈ 0.16 µM)
Enterococcus faecalis [3]
  MIC: 8 µg/mL (≈ 21.3 µM)
[4]
  MIC: 0.06 µg/mL (≈ 0.16 µM)
Klebsiella aerogenes
  MIC50: 1 µg/mL (≈ 2.66 µM)
  MIC90: 32 µg/mL (≈ 85.2 µM)
Streptococcus sanguinis
  MIC50: 0.5 µg/mL (≈ 1.33 µM)
  MIC90: 0.5 µg/mL (≈ 1.33 µM)
Enterococcus faecalis [5]
  MIC50: 8 µg/mL (≈ 21.3 µM)
  MIC90: 16 µg/mL (≈ 42.6 µM)
Haemophilus influenzae
  MIC50: 0.008 µg/mL (≈ 0.0213 µM)
  MIC90: 0.015 µg/mL (≈ 0.04 µM)
Enterococcus faecalis [6]
  MIC50: 8 µg/mL (≈ 21.3 µM)
  MIC90: 16 µg/mL (≈ 42.6 µM)
Anaerococcus prevotii
  MIC: 0.06 µg/mL (≈ 0.16 µM)
Burkholderia cepacia
  MIC50: 4 µg/mL (≈ 10.7 µM)
  MIC90: 16 µg/mL (≈ 42.6 µM)
Cutibacterium acnes
  MIC50: 1 µg/mL (≈ 2.66 µM)
  MIC90: 8 µg/mL (≈ 21.3 µM)
Enterobacter cloacae
  MIC50: 0.06 µg/mL (≈ 0.16 µM)
  MIC90: 1 µg/mL (≈ 2.66 µM)
Enterococcus faecium [7]
  MIC: 2 µg/mL (≈ 5.33 µM)
Shigella flexneri
  MIC50: 0.03 µg/mL (≈ 0.0799 µM)
  MIC90: 0.06 µg/mL (≈ 0.16 µM)
Streptococcus pneumoniae
  MIC50: 0.25 µg/mL (≈ 0.666 µM)
  MIC90: 1 µg/mL (≈ 2.66 µM)
Citrobacter freundii
  MIC50: 0.25 µg/mL (≈ 0.666 µM)
  MIC90: 16 µg/mL (≈ 42.6 µM)
Clostridium perfringens
  MIC50: 0.5 µg/mL (≈ 1.33 µM)
  MIC90: 0.5 µg/mL (≈ 1.33 µM)
[8]
  MIC50: 4 µg/mL (≈ 10.7 µM)
  MIC90: 16 µg/mL (≈ 42.6 µM)
Finegoldia magna
  MIC: 0.06 µg/mL (≈ 0.16 µM)
Shigella sonnei
  MIC50: 0.03 µg/mL (≈ 0.0799 µM)
  MIC90: 0.06 µg/mL (≈ 0.16 µM)
Streptococcus viridans
  MIC50: 0.5 µg/mL (≈ 1.33 µM)
  MIC90: 0.5 µg/mL (≈ 1.33 µM)
Corynebacterium jeikeium
  MIC50: 0.125 µg/mL (≈ 0.333 µM)
  MIC90: 0.5 µg/mL (≈ 1.33 µM)
Staphylococcus aureus
  MIC50: 8 µg/mL (≈ 21.3 µM)
  MIC90: 16 µg/mL (≈ 42.6 µM)
Enterococcus faecalis [9]
  MIC: 0.25 µg/mL (≈ 0.666 µM)
Fusobacterium nucleatum
  MIC: 0.015 µg/mL (≈ 0.04 µM)
Enterococcus faecium [10]
  MIC50: 8 µg/mL (≈ 21.3 µM)
  MIC90: 64 µg/mL (≈ 170 µM)
Prevotella bivia
  MIC50: 0.25 µg/mL (≈ 0.666 µM)
  MIC90: 0.5 µg/mL (≈ 1.33 µM)
Enterococcus gallinarum
  MIC50: 0.5 µg/mL (≈ 1.33 µM)
  MIC90: 1 µg/mL (≈ 2.66 µM)
Proteus vulgaris
  MIC: 0.06 µg/mL (≈ 0.16 µM)
